# Results reported in ChEMBL document CHEMBL4130564, “Indolylalkyltriphenylphosphonium Analogues Are Membrane-Depolarizing Mycobactericidal Agents” (ACS Med Chem Lett, 2017).
# Activity calls are given as the source filed them. The rule behind the calls is not given here.
# Legend:
# [1] = tested on: Mycobacterium tuberculosis; assay: Antibacterial activity against Mycobacterium bovis BCG ATCC 35734 after 5 days by broth dilution method; format: functional; conditions: BCG str. ATCC 35743, 120 h
# Procedure, shortened: (§1)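 Broth dilution; growth read by turbidity; MIC50 and MIC90 are the concentrations reducing growth by 50% and 90% relative to untreated controls; average of two or more separate determinations.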
# [2] = tested on: Mycobacterium bovis BCG str. ATCC 35743; assay: Inhibition of NDH2 in Mycobacterium bovis BCG ATCC 35734 assessed as reduction in oxygen consumption at 80 uM after 1 hr by methylene blue-based assay
# Procedure, shortened: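 Mid-log M. bovis BCG cultures in 7H9 medium were exposed to compound, then methylene blue was added (0.001%) and the tubes were incubated oxygen-free at 37 °C for […]. Oxygen use was read as methylene blue decolorization. Controls were medium-only tubes and drug-free culture.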
# [3] = tested on: Mycobacterium tuberculosis; assay: Bactericidal activity against Mycobacterium bovis BCG ATCC 35734 assessed as reduction in colony forming units at 6 uM after 1 to 5 days by time kill assay; format: functional, organism-based; conditions: BCG str. ATCC 35743
# [4] = tested on: Lipid bilayer; assay: Binding affinity to DMPG vesicles assessed as increase in melting transition temperature by differential scanning calorimetric analysis
# Procedure, shortened: (§2)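 Compound-loaded vesicles of negatively charged dimyristoylphosphatidylglycerol, used as a bacterial membrane surrogate, were scanned by differential scanning calorimetry. The gel-to-liquid melting endotherm was read for melting temperature (Tm) and calorimetric enthalpy (ΔH).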
# [5] = tested on: Mycobacterium tuberculosis; assay: Antibacterial activity against Mycobacterium tuberculosis H37Rv ATCC 27294 after 7 days by broth dilution method; format: functional; conditions: H37Rv ATCC 27294, 168 h; procedure, shortened: as §1
# [6] = Hemolytic activity against human RBC after 1 hr; format: ADME, cell-based, Erythrocyte; conditions: human red blood cells (erythrocytes)
# Procedure, shortened: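 Human red blood cells were exposed to compound, and lysis was scaled against Triton X-100 (2% v/v), taken as 100% hemolysis. HC50 was the concentration lysing 50% of cells, averaged over two or more separate determinations.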
# [7] = tested on: Mycobacterium tuberculosis; assay: Bactericidal activity against Mycobacterium bovis BCG ATCC 35734 assessed as reduction in membrane potential by measuring red to green fluorescent ratio at 24 uM measured at 20 mins to 3 hrs by DiOC2-dye based fluorescence assay; format: functional, organism-based; conditions: BCG str. ATCC 35743
# [8] = tested on: Mycobacterium tuberculosis; assay: Bactericidal activity against Mycobacterium bovis BCG ATCC 35734 assessed as reduction in oxygen consumption at 10 times MIC90 after 1 hr by methylene blue-based assay; format: functional, organism-based; conditions: BCG str. ATCC 35743
# [9] = tested on: Mycobacterium tuberculosis; assay: Bactericidal activity against Mycobacterium bovis BCG ATCC 35734 assessed as suppression of reductive capacity by measuring decrease in formazan formation after 0.5 to 1 hr by MTT reduction assay; format: functional, organism-based; conditions: BCG str. ATCC 35743
# Procedure, shortened: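 BCG cultures exposed to 0.2–100 μM for 30 min and 1 h, then MTT added; formazan production read at 595 nm against drug-free basal absorbance; CCCP 100 μM reference; representative of two independent experiments.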
# [10] = tested on: Mycobacterium tuberculosis; assay: Bactericidal activity against Mycobacterium bovis BCG ATCC 35734 assessed as increase in propidium iodide uptake at 6 uM after 1 to 5 days by flow cytometry; format: functional, organism-based; conditions: BCG str. ATCC 35743
# [11] = tested on: Mycobacterium tuberculosis; assay: Bactericidal activity against Mycobacterium bovis BCG ATCC 35734 assessed as reduction in membrane potential by measuring red to green fluorescent ratio at 24 uM measured after 1 to 5 days by DiOC2-dye based fluorescence assay; format: functional, organism-based; conditions: BCG str. ATCC 35743
# Procedure, shortened: (§3)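 Membrane potential in treated BCG cultures tracked as DiOC2 red/green fluorescence ratio over extended exposure of 1, 3 and 5 days.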
# [12] = tested on: Mycobacterium tuberculosis; assay: Bactericidal activity against Mycobacterium bovis BCG ATCC 35734 assessed as cell elongation at 24 uM after 1 to 5 days by acid-fast staining-based light microscopy; format: functional, organism-based; conditions: BCG str. ATCC 35743
# [13] = tested on: Vero C1008; assay: Cytotoxicity against African green monkey Vero E6 cells assessed as reduction in cell viability after 48 hrs by cell titre 96 aqueous one solution-based assay; conditions: Chlorocebus sabaeus, Vero C1008, 48 h
# Procedure, shortened: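 Vero cell viability was compared with untreated control cells. IC50 was taken as the concentration giving 50% loss of viability, averaged over two or more separate determinations.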
# [14] = tested on: Mycobacterium tuberculosis; assay: Bactericidal activity against Mycobacterium bovis BCG ATCC 35734 assessed as reduction in oxygen consumption at 5 times MIC90 after 1 hr by methylene blue-based assay; format: functional, organism-based; conditions: BCG str. ATCC 35743
# [15] = tested on: Mycobacterium tuberculosis; assay: Bactericidal activity against Mycobacterium bovis BCG ATCC 35734 assessed as reduction in oxygen consumption at 15 times MIC90 after 1 hr by methylene blue-based assay; format: functional, organism-based; conditions: BCG str. ATCC 35743
# [16] = tested on: Mycobacterium tuberculosis; assay: Bactericidal activity against Mycobacterium bovis BCG ATCC 35734 assessed as reduction in colony forming units after 5 days; format: functional, BCG str. ATCC 35743; conditions: for MBC: Mycobacterium tuberculosis, BCG ATCC 35734, 120 h, read-out: MBC99.9
# [17] = tested on: Mycobacterium tuberculosis; assay: Bactericidal activity Mycobacterium bovis BCG ATCC 35734 assesses as cell death at 15 times MIC90 after 1 hr in presence of methylene blue; format: functional, organism-based; conditions: BCG str. ATCC 35743
# [18] = tested on: Mycobacterium tuberculosis; assay: Bactericidal activity against Mycobacterium bovis BCG ATCC 35734 assessed as increase in propidium iodide uptake at 1.6 uM after 1 to 5 days by flow cytometry; format: functional, organism-based; conditions: BCG str. ATCC 35743
# [19] = tested on: Mycobacterium tuberculosis; assay: Bactericidal activity against Mycobacterium bovis BCG ATCC 35734 assessed as reduction in colony forming units at 1.6 uM after 1 to 5 days by time kill assay; format: functional, organism-based; conditions: BCG str. ATCC 35743
# [20] = tested on: Mycobacterium tuberculosis; assay: Bactericidal activity against Mycobacterium bovis BCG ATCC 35734 assessed as reduction in membrane potential by measuring red to green fluorescent ratio at 0.08 uM measured at 20 mins to 3 hrs by DiOC2-dye based fluorescence assay; format: functional, organism-based; conditions: BCG str. ATCC 35743
# [21] = tested on: Mycobacterium tuberculosis; assay: Bactericidal activity against Mycobacterium bovis BCG ATCC 35734 assessed as reduction in colony forming units at 4 uM after 1 to 5 days by time kill assay; format: functional, organism-based; conditions: BCG str. ATCC 35743
# [22] = tested on: Mycobacterium tuberculosis; assay: Bactericidal activity against Mycobacterium bovis BCG ATCC 35734 assessed as increase in propidium iodide uptake at 4 uM after 1 to 5 days by flow cytometry; format: functional, organism-based; conditions: BCG str. ATCC 35743
# [23] = tested on: Mycobacterium tuberculosis; assay: Bactericidal activity against Mycobacterium bovis BCG ATCC 35734 assessed as cell elongation at 12 uM after 1 to 5 days by acid-fast staining-based light microscopy; format: functional, organism-based; conditions: BCG str. ATCC 35743
# [24] = tested on: Mycobacterium tuberculosis; assay: Bactericidal activity against Mycobacterium bovis BCG ATCC 35734 assessed as reduction in membrane potential by measuring red to green fluorescent ratio at 12 uM measured at 20 mins to 3 hrs by DiOC2-dye based fluorescence assay; format: functional, organism-based; conditions: BCG str. ATCC 35743
# [25] = tested on: Mycobacterium tuberculosis; assay: Bactericidal activity against Mycobacterium bovis BCG ATCC 35734 assessed as reduction in membrane potential by measuring red to green fluorescent ratio at 12 uM measured after 1 to 5 days by DiOC2-dye based fluorescence assay; format: functional, organism-based; conditions: BCG str. ATCC 35743; procedure, shortened: as §3
# [26] = tested on: Lipid bilayer; assay: Binding affinity to DMPG vesicles assessed as melting transition temperature by differential scanning calorimetric analysis (reference value: 21.09 to 23.28 degC)
# [27] = tested on: Lipid bilayer; assay: Binding affinity to DMPG vesicles assessed as change in enthalpy at 2 mM by differential scanning calorimetric analysis (reference value: -20.63 kJ/mol); procedure, shortened: as §2
Structure (SMILES),MIC50 [1] [µM],MIC90 [1] [µM],also measured
COc1ccc2c(ccn2CCC[P+](c2ccccc2)(c2ccccc2)c2ccccc2)c1,10,23,
CSc1ccc2c(c1)N(CCC1CCCCN1C)c1ccccc1S2 (configuration not stated),,,inhibition [2]: Active
O=[N+]([O-])c1cccc2c1ccn2CCCCC[P+](c1ccccc1)(c1ccccc1)c1ccccc1.[I-],2,3,Activity [3]: Active; ΔTm [4]: 1 °C; MIC50 [5]: 4 µM; MIC90 [5]: 6 µM; HC50 at 1 h [6]: 196 µM; Activity [7]: Active; Activity [8]: Active; Activity [9]: Dose-dependent effect; Activity [10]: Active; Activity [11]: Active; Activity [12]: Active; IC50 [13]: 36 µM; Activity [14]: inactive; Activity [15]: Active; MBC99 [16]: 3 µM; MBC [16]: 6 µM; Activity [17]: Toxic
Fc1ccc2c(ccn2CCC[P+](c2ccccc2)(c2ccccc2)c2ccccc2)c1,8,17,
NNC(=O)c1ccncc1,,,Activity [18]: inactive; Activity [19]: Active
CO[C@H]1/C=C/O[C@@]2(C)Oc3c(C)c(O)c4c(O)c(c(/C=N/N5CCN(C)CC5)c(O)c4c3C2=O)NC(=O)/C(C)=C\C=C\[C@H](C)[C@H](O)[C@@H](C)[C@@H](O)[C@@H](C)[C@H](OC(C)=O)[C@@H]1C,,,Activity [20]: inactive
O=[N+]([O-])c1ccc2c(ccn2CCCCC[P+](c2ccccc2)(c2ccccc2)c2ccccc2)c1,3,5,
COc1ccc2ccn(CCCCC[P+](c3ccccc3)(c3ccccc3)c3ccccc3)c2c1,4,8,
COc1ccc2ccn(CCC[P+](c3ccccc3)(c3ccccc3)c3ccccc3)c2c1,7,15,
CCCCCCCCn1cc(CN2CCC3(CCc4ccccc43)CC2)c2ccc(OC)cc21,,,Activity [21]: Active; Activity [22]: Active
COc1cccc2c1ccn2CCC[P+](c1ccccc1)(c1ccccc1)c1ccccc1,6,11,
COc1cccc2c1ccn2CCCCC[P+](c1ccccc1)(c1ccccc1)c1ccccc1,3,5,
COc1cccc2ccn(CCC[P+](c3ccccc3)(c3ccccc3)c3ccccc3)c12.[I-],4,6,MIC50 [5]: 6 µM; MIC90 [5]: 20 µM; HC50 at 1 h [6]: > 300 µM; IC50 [13]: 34 µM; MBC99 [16]: 13 µM; MBC [16]: 25 µM
c1ccc(CCCCCC[P+](c2ccccc2)(c2ccccc2)c2ccccc2)cc1,5.2,11.6,
Fc1cccc2ccn(CCC[P+](c3ccccc3)(c3ccccc3)c3ccccc3)c12,5,12,
CCCCCCCCCC[P+](c1ccccc1)(c1ccccc1)c1ccccc1,3.9,6,
COc1ccc2c(ccn2CCCCC[P+](c2ccccc2)(c2ccccc2)c2ccccc2)c1,5,10,
O=[N+]([O-])c1cccc2c1ccn2CCC[P+](c1ccccc1)(c1ccccc1)c1ccccc1.[I-],5,9,MIC50 [5]: 22 µM; MIC90 [5]: 45 µM; HC50 at 1 h [6]: 230 µM; IC50 [13]: > 100 µM; MBC99 [16]: 25 µM; MBC [16]: 50 µM

Structure (SMILES),MIC50 [1] [µM],MIC90 [1] [µM],also measured
Fc1cccc2ccn(CCCCC[P+](c3ccccc3)(c3ccccc3)c3ccccc3)c12,3,6,
c1ccc([P+](CCCCCn2ccc3ccccc32)(c2ccccc2)c2ccccc2)cc1,4.3,6.3,
Fc1cccc2c1ccn2CCCCC[P+](c1ccccc1)(c1ccccc1)c1ccccc1,3,5,
Fc1ccc2c(ccn2CCCCC[P+](c2ccccc2)(c2ccccc2)c2ccccc2)c1,3,5,
O=[N+]([O-])c1ccc2ccn(CCC[P+](c3ccccc3)(c3ccccc3)c3ccccc3)c2c1,7,13,
COc1cccc2ccn(CCCCC[P+](c3ccccc3)(c3ccccc3)c3ccccc3)c12.[I-],2,3,Activity [23]: Active; Activity [3]: Active; Activity [24]: Active; ΔTm [4]: 1 °C; MIC50 [5]: 2 µM; MIC90 [5]: 6 µM; HC50 at 1 h [6]: > 300 µM; Activity [8]: Active; Activity [25]: Active; Activity [9]: Dose-dependent effect; Activity [10]: Active; IC50 [13]: 18 µM; Activity [14]: inactive; Activity [15]: Active; MBC99 [16]: 3 µM; MBC [16]: 6 µM; Activity [17]: Toxic
Fc1ccc2ccn(CCCCC[P+](c3ccccc3)(c3ccccc3)c3ccccc3)c2c1,3,5,
O=[N+]([O-])c1cccc2ccn(CCC[P+](c3ccccc3)(c3ccccc3)c3ccccc3)c12,2,4,
Fc1cccc2c1ccn2CCC[P+](c1ccccc1)(c1ccccc1)c1ccccc1,6,12,
O=[N+]([O-])c1ccc2c(ccn2CCC[P+](c2ccccc2)(c2ccccc2)c2ccccc2)c1,9,12,
Fc1ccc2ccn(CCC[P+](c3ccccc3)(c3ccccc3)c3ccccc3)c2c1,6,12,
CCCn1ccc2cc(F)ccc21,> 50,> 50,Tm [26]: 20.1 °C; deltaH [27]: -4.77 kcal/mol
CCCCCn1ccc2cccc(OC)c21,> 50,> 50,Activity [7]: inactive; Activity [9]: inactive
CCCCC[P+](c1ccccc1)(c1ccccc1)c1ccccc1,28,> 50,Activity [7]: inactive; Activity [9]: inactive
O=[N+]([O-])c1cccc2ccn(CCCCC[P+](c3ccccc3)(c3ccccc3)c3ccccc3)c12,1,2,
O=[N+]([O-])c1ccc2ccn(CCCCC[P+](c3ccccc3)(c3ccccc3)c3ccccc3)c2c1,3,4,
CCC[P+](c1ccccc1)(c1ccccc1)c1ccccc1,> 50,> 50,Tm [26]: 21.1 to 23.2 °C; deltaH [27]: -2.74 kcal/mol
